# Measurements reported in publication PMC8686831 (Molecular pharmaceutics, 2021).
# Experiments:
# [1] = tested on: healthy athymic nude mice; experiment: ^127I-PARPi toxicity study in healthy mice; format: in vivo; settings: 2.05 mg/kg intravenously
# [2] = tested on: HCT116 p53^−/− subcutaneous xenograft tumors; experiment: Survival study in subcutaneous xenograft mice; format: in vivo, athymic nude mice
# Summary of the method: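 Nude mice carried s.c. HCT116 p53+/+ or p53−/− xenografts (10^6 cells, 1:1 media/matrigel). At a mean tumor volume of 100 ± 10 mm3 they were randomized. Dosing was i.v. every 3–4 days for 5 cycles: approximately 74 MBq test compound in 100 μL 30% PEG300 vehicle, or vehicle alone. The p53−/− study added a stable-iodine analogue cohort (approx. 80 μg/kg). Weights were taken daily. Endpoints: distress, significant weight loss, tumor >800 mm3, or ulceration >5 mm.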
compound,measurement,setting,value
O=C(c1cccc([127I])c1)N1CCN(C(=O)c2cc(Cc3n[nH]c(=O)c4ccccc34)ccc2F)CC1 [^127I-PARPi],Toxicity (immunohistochemical and blood chemistry analysis),[1]; healthy mice,no toxicity was observed
same,"Markers associated with liver toxicity (ALP, ALT, AST)",[1]; vs. vehicle,no significant variation compared to vehicle cohorts
same,Effect on overall / median survival compared to vehicle,[2],No significant increase in median survival
same,Improvement of median survival compared to vehicle control group,[2],+26%
same,Median survival (weeks),"[2]; i.v., ^123I-MAPi 74 MBq or ^127I-PARPi approx. 80 μg/kg, every 3–4 days, 5 cycles",3.071 weeks
